The test system of data set [1] is Entamoeba histolytica. The data set can be described thus: Antiamoebic activity against Entamoeba histolytica HM-1:IMSS trophozoites incubated for 10 mins under nitrogen gassed condition measured after 72 hrs by eosin staining based micro dilution method. Format: functional. Put shortly:
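Microdilution in 96-well plates with trophozoites in Diamond TYIS-33 medium at 10^5 cells per mL. Compounds dissolved in ethanol (level non-inhibitory to amoebae), stock 1 mg/mL, tested in triplicate. Plate sealed, gassed with nitrogen 10 min, incubated 37 °C for 72 h. Then medium removed, washed with 0.9% NaCl, methanol-fixed and stained with 0.5% aqueous eosin for 15 min, OD read at 490 nm. IC50 from non-linear regression of % inhibition versus control. At least two independent experiments.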

Data set [2] is described as follows: Cytotoxicity against human A549 cells assessed as reduction in cell viability after 48 hrs by MTT assay. Format: toxicity, cell-based. An outline of the steps: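 Cells seeded at 8000/well in Ham's F-12 with 10% FBS and grown to 80–90% confluence. Medium then replaced with drug-containing medium with 1% FBS; drug range […], each concentration in triplicate, medium-only negative controls. Stocks made in ethanol, diluted in medium. Incubated at 37 °C, 5% CO2 for 48 h. MTT (5 mg/ml) added for 4 h, formazan dissolved in DMSO, absorbance read at 560 nm with 670 nm reference. Viability relative to controls; IC50 from concentration–viability plot.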

In data set [1], `Cc1ccsc1/C=N/NC(=O)c1ccc(OCCN(C)C)cc1` yielded an IC50 of 4.98 µM.
Take `COc1c(O)ccc(/C=N/NC(=O)c2ccc(OCCN(C)C)cc2)c1Br`: the IC50 in data set [1] came to 3.61 µM.
In data set [1], `Cc1cc(C)c(/C=N/NC(=O)c2ccc(OCCN(C)C)cc2)c(C)c1` yielded an IC50 of 1.89 µM. In data set [2], the IC50 at 48 h came out at 81.7 µM.
In the same order, the values of `CN(C)CCOc1ccc(C(=O)N/N=C/c2ccc3c(c2)OCO3)cc1` are 1.06 µM and 548 µM.
As to `CN(C)CCOc1ccc(C(=O)N/N=C/c2ccccc2)cc1`, it took 1.43 µM to reach half-maximal inhibition in data set [1] (IC50). The IC50 at 48 h in data set [2] worked out at 268 µM.
Regarding `COc1cc(/C=N/NC(=O)c2ccc(OCCN(C)C)cc2)ccc1OC(C)=O`, in data set [1], the IC50 was found to be 0.79 µM. Further, the IC50 at 48 h in data set [2] is 186 µM.
The matching figures for `COc1ccc(OC)c(/C=N/NC(=O)c2ccc(OCCN(C)C)cc2)c1`: 1.81 µM and 110 µM.
In turn, `CN(C)CCOc1ccc(C(=O)N/N=C/c2ccccc2Cl)cc1` yielded an IC50 in data set [1] of 0.23 µM. For the same molecule, the half-maximal inhibitory concentration (IC50) at 48 h in data set [2] worked out at 134 µM.
Turning to `CCc1ccc(/C=N/NC(=O)c2ccc(OCCN(C)C)cc2)cc1`, in data set [1], the IC50 stood at 5.65 µM.
In turn, `CN(C)CCOc1ccc(C(=O)N/N=C/c2ccccc2O)cc1` returned an IC50 in data set [1] of 1.76 µM. Also, the IC50 at 48 h in data set [2] is 404 µM.
In data set [1], `CN(C)CCOc1ccc(C(=O)N/N=C/c2ccc(Cl)c(Cl)c2)cc1` displayed an IC50 of 2.81 µM.
Molecule `CCOC(OCC)c1ccc(/C=N/NC(=O)c2ccc(OCCN(C)C)cc2)cc1` gave an IC50 in data set [1] of 1.14 µM. The IC50 at 48 h in data set [2] came out at 172 µM.
In the same order, the values of `COc1ccc(/C=N/NC(=O)c2ccc(OCCN(C)C)cc2)cc1` are 1.53 µM and 126 µM.
On to `CCOc1ccc(/C=N/NC(=O)c2ccc(OCCN(C)C)cc2)cc1`, for which the IC50 in data set [1] was 3.77 µM.
In data set [1], `CN(C)CCOc1ccc(C(=O)N/N=C/c2cc(Br)c(O)c(Br)c2)cc1` had an IC50 of 1.17 µM. Besides, the IC50 at 48 h in data set [2] is 281 µM.
For `COc1ccc(/C=N/NC(=O)c2ccc(OCCN(C)C)cc2)cc1OC`, in data set [1], the half-maximal inhibitory concentration (IC50) worked out at 2.69 µM.
The same measure, in the same setting: the value for `CN(C)CCOc1ccc(C(=O)N/N=C/c2ccc([N+](=O)[O-])cc2)cc1` was 2.4 µM.
In the case of `CN(C)CCOc1ccc(C(=O)N/N=C/c2ccc(Cl)cc2)cc1`, in data set [1], 0.79 µM corresponded to half-maximal inhibition (IC50). The IC50 at 48 h in data set [2] turned out to be 69.4 µM.
Molecule `COc1cc(/C=N/NC(=O)c2ccc(OCCN(C)C)cc2)ccc1OC(C)C` had an IC50 in data set [1] of 4.13 µM.
Still for that read-out and setting: the value for `CN(C)CCOc1ccc(C(=O)N/N=C/c2cccc([N+](=O)[O-])c2)cc1` was 2.8 µM.
`CN(C)CCOc1ccc(C(=O)N/N=C/c2ccc(N(C)C)cc2)cc1` displayed an IC50 in data set [1] of 1.89 µM. Moreover, the IC50 at 48 h in data set [2] is 481 µM.
In the case of `CC(C)Oc1ccc(/C=N/NC(=O)c2ccc(OCCN(C)C)cc2)cc1`, the IC50 in data set [1] worked out at 7.65 µM.
In turn, `CN(C)CCOc1ccc(C(=O)N/N=C/c2cccc(Cl)c2)cc1` yielded an IC50 in data set [1] of 1.01 µM. In addition, the IC50 at 48 h in data set [2] was 140 µM.
The matching figures for `Cc1ccc(/C=N/NC(=O)c2ccc(OCCN(C)C)cc2)cc1`: 1.86 µM and 475 µM.
For the molecule `CN(C)CCOc1ccc(C(=O)N/N=C/c2ccc(O)cc2)cc1`, in data set [1], inhibition was half-maximal at 2.21 µM (IC50).
Same read-out and setting: the same measure for `CC(C)c1ccc(/C=N/NC(=O)c2ccc(OCCN(C)C)cc2)cc1`: 3.45 µM; for `CN(C)CCOc1ccc(C(=O)N/N=C/c2ccc(O)c(O)c2)cc1`: 6.4 µM; for `COc1cc(/C=N/NC(=O)c2ccc(OCCN(C)C)cc2)ccc1O`: 2.41 µM.
In turn, `Cc1ncc([N+](=O)[O-])n1CCO` [METRONIDAZOLE] registered an IC50 in data set [1] of 1.89 µM. Moreover, the IC50 at 48 h in data set [2] was over 100 µM.
With `CN(C)CCOc1ccc(C(=O)N/N=C/c2ccccn2)cc1`, the IC50 in data set [1] turned out to be 2.37 µM.

For orientation: IC50 means the concentration that gives 50% inhibition.
